According to ChEMBL document CHEMBL1142065, “In vitro and in vivo activities of a new cephalosporin, FR264205, against Pseudomonas aeruginosa” (2007):
Values after ≈ are worked out from the molar mass of the structure shown. Active and inactive are the calls of the source. No cut-off for these calls is given here.

What was measured:
[1] = tested on: Pseudomonas aeruginosa; test: Antibacterial activity against ciprofloxacin-resistant Pseudomonas aeruginosa; assay type: functional
Procedure, shortened: (§1)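 Agar dilution MIC per NCCLS (CLSI) M7-A7 on Mueller-Hinton agar with twofold serial drug dilutions. Inoculum 10^4 CFU per spot, aerobic incubation 18 to 20 h at 35°C. MIC is the lowest concentration preventing visible growth.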

[2] = tested on: Escherichia coli; test: Antibacterial activity against Escherichia coli C600 expressing TEM2; assay type: functional
Procedure, shortened: (§2)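 MIC by agar dilution (CLSI M7-A7) on Mueller-Hinton agar with twofold serial drug dilutions; 10^4 CFU spotted per spot; aerobic incubation 18 to 20 h at 35°C; MIC read as lowest concentration preventing visible growth.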

[3] = tested on: Escherichia coli; test: Antibacterial activity against Escherichia coli C600 expressing ESBL TEM4; assay type: functional; procedure, shortened: as §2
[4] = tested on: Pseudomonas aeruginosa; test: Reduction in susceptibility against Pseudomonas aeruginosa PAO1 after single passage; assay type: functional, organism-based
Procedure, shortened: (§3)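 PAO1 passaged daily for five consecutive days in fresh Mueller-Hinton broth with twofold drug dilution series. Each next inoculum came from the tube at one-fourth the MIC. MIC change was followed across passages.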

[5] = tested on: Pseudomonas aeruginosa; test: Antibacterial activity against imipenem-resistant Pseudomonas aeruginosa; assay type: functional; procedure, shortened: as §1
[6] = tested on: Pseudomonas aeruginosa; test: Antibacterial activity against Pseudomonas aeruginosa KG4545 producing MexXY efflux pump; assay type: functional; procedure, shortened: as §1
[7] = tested on: Pseudomonas aeruginosa; test: Antibacterial activity against ceftazidime-resistant Pseudomonas aeruginosa; assay type: functional; procedure, shortened: as §1
[8] = tested on: Escherichia coli; test: Antibacterial activity against Escherichia coli C600 expressing OXA1; assay type: functional; procedure, shortened: as §2
[9] = tested on: Escherichia coli; test: Antibacterial activity against Escherichia coli C600 expressing ESBL TEM5; assay type: functional; procedure, shortened: as §2
[10] = tested on: Pseudomonas aeruginosa; test: Antibacterial activity against Pseudomonas aeruginosa FP1380 expressing constitutive AmpC; assay type: functional; procedure, shortened: as §2
[11] = tested on: Escherichia coli; test: Antibacterial activity against Escherichia coli C600 expressing ESBL TEM8; assay type: functional; procedure, shortened: as §2
[12] = tested on: Escherichia coli; test: Antibacterial activity against Escherichia coli C600 expressing ESBL TEM6; assay type: functional; procedure, shortened: as §2
[13] = tested on: Escherichia coli; test: Antibacterial activity against Escherichia coli C600 expressing ESBL SHV3; assay type: functional; procedure, shortened: as §2
[14] = tested on: Pseudomonas aeruginosa; test: Efficacy against Pseudomonas aeruginosa 93 pulmonary infection in mouse assessed as reduction in bacterial counts at 10 mg/kg, sc; assay type: functional, organism-based; set-up: dose 10 mg/kg
Procedure, shortened: (§4)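 Male ICR mice (4 weeks), made neutropenic with cyclophosphamide 200 mg/kg ip 4 days before infection. Under pentobarbital anesthesia (50 mg/kg iv) they were challenged intranasally with 3.30 log10 CFU of strain 93, grown on tryptic soy agar 35°C 20 h and suspended in saline. Dosed sc twice daily for 3 days from 3 h post-infection. Lung viable counts taken the day after last dose; 6 mice/dose.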

[15] = tested on: Escherichia coli; test: Antibacterial activity against Escherichia coli C600 expressing ESBL SHV4; assay type: functional; procedure, shortened: as §2
[16] = tested on: Escherichia coli; test: Antibacterial activity against Escherichia coli C600 expressing ESBL OXA2; assay type: functional; procedure, shortened: as §2
[17] = tested on: Pseudomonas aeruginosa; test: Antibacterial activity against Pseudomonas aeruginosa 22029 expressing metallo beta lactamase; assay type: functional; procedure, shortened: as §1
[18] = tested on: Escherichia coli; test: Antibacterial activity against Escherichia coli C600; assay type: functional; procedure, shortened: as §2
[19] = tested on: Escherichia coli; test: Antibacterial activity against Escherichia coli C600 expressing ESBL CTX-M3; assay type: functional; procedure, shortened: as §2
[20] = tested on: Pseudomonas aeruginosa; test: Antibacterial activity against Pseudomonas aeruginosa PAO4069 expressing inducible AmpC; assay type: functional; procedure, shortened: as §1
[21] = tested on: Escherichia coli; test: Antibacterial activity against Escherichia coli C600 expressing ESBL TEM7; assay type: functional; procedure, shortened: as §2
[22] = tested on: Escherichia coli; test: Antibacterial activity against Escherichia coli C600 expressing SHV1; assay type: functional; procedure, shortened: as §2
[23] = tested on: Pseudomonas aeruginosa; test: Antibacterial activity against Pseudomonas aeruginosa PAO4222; assay type: functional; procedure, shortened: as §1
[24] = tested on: Pseudomonas aeruginosa; test: Antibacterial activity against Pseudomonas aeruginosa PAO1; assay type: functional; procedure, shortened: as §1
[25] = tested on: Pseudomonas aeruginosa; test: Antibacterial activity against Pseudomonas aeruginosa KG2212 producing MexAB-OprM efflux pump; assay type: functional; procedure, shortened: as §1
[26] = tested on: Escherichia coli; test: Antibacterial activity against Escherichia coli C600 expressing ESBL TEM9; assay type: functional; procedure, shortened: as §2
[27] = tested on: Pseudomonas aeruginosa; test: Antibacterial activity against Pseudomonas aeruginosa PAO1456 expressing constitutive AmpC; assay type: functional; procedure, shortened: as §1
[28] = tested on: Pseudomonas aeruginosa; test: Antibacterial activity against Pseudomonas aeruginosa KG3056 producing MexCD-OprJ efflux pump; assay type: functional; procedure, shortened: as §1
[29] = tested on: Escherichia coli; test: Antibacterial activity against Escherichia coli C600 expressing TEM1; assay type: functional; procedure, shortened: as §2
[30] = tested on: Escherichia coli; test: Antibacterial activity against Escherichia coli C600 expressing ESBL SHV2; assay type: functional; procedure, shortened: as §2
[31] = tested on: Pseudomonas aeruginosa; test: Antibacterial activity against Pseudomonas aeruginosa; assay type: functional; procedure, shortened: as §1
[32] = tested on: Escherichia coli; test: Antibacterial activity against Escherichia coli C600 expressing ESBL TEM3; assay type: functional; procedure, shortened: as §2
[33] = tested on: Pseudomonas aeruginosa; test: Efficacy against Pseudomonas aeruginosa 93 pulmonary infection in mouse assessed as reduction in bacterial counts at 2 mg/kg, sc; assay type: functional, organism-based; set-up: dose 2 mg/kg; procedure, shortened: as §4
[34] = tested on: Pseudomonas aeruginosa; test: Antibacterial activity against Pseudomonas aeruginosa 93; assay type: functional; procedure, shortened: as §2
[35] = tested on: Escherichia coli; test: Antibacterial activity against Escherichia coli C600 expressing ESBL CTX-M18; assay type: functional; procedure, shortened: as §2
[36] = tested on: Pseudomonas aeruginosa; test: Antibacterial activity against Pseudomonas aeruginosa KG4001 producing MexEF-OprN efflux pump; assay type: functional; procedure, shortened: as §1
[37] = tested on: Pseudomonas aeruginosa; test: Efficacy against Pseudomonas aeruginosa 93 assessed as reduction in bacterial counts in mouse urinary tract infection model at 0.5 mg/kg; assay type: functional, organism-based; set-up: dose 0.5 mg/kg; details: Urine
Procedure, shortened: (§5)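 Female ICR mice (4 weeks) were denied water 1 day. Under pentobarbital anesthesia they received 4.32 log10 CFU of strain 93 via the […], which was then clamped 5 h. Dosed sc at 5 h post-challenge plus twice daily for 2 days. Bilateral kidney viable counts taken the day after last treatment; 6 mice/dose.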

[38] = tested on: Pseudomonas aeruginosa; test: Antibacterial activity against Pseudomonas aeruginosa PAO1 after 5 serial passages; assay type: functional; procedure, shortened: as §3
[39] = tested on: Pseudomonas aeruginosa; test: Efficacy against Pseudomonas aeruginosa 93 assessed as reduction in bacterial counts in mouse burn wound infection model at 50 mg/kg, relative to control; assay type: functional, organism-based; set-up: dose 50 mg/kg
Procedure, shortened: (§6)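 Male ICR mice (4 weeks), anesthetized with pentobarbital, received an ethanol flame burn on the shaved back (0.1 ml flaming ethanol applied twice). The wound was inoculated with 4.60 log10 CFU of strain 93. Dosed iv twice daily for 3 days from 3 h post-infection. Lesion viable counts (CFU/g) taken the day after last dose versus untreated controls; 6 mice/dose.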

[40] = tested on: Pseudomonas aeruginosa; test: Efficacy against Pseudomonas aeruginosa 93 assessed as reduction in bacterial counts in mouse urinary tract infection model at 2 mg/kg; assay type: functional, organism-based; set-up: dose 2 mg/kg; details: Urine; procedure, shortened: as §5
[41] = tested on: Pseudomonas aeruginosa; test: Efficacy against Pseudomonas aeruginosa 93 assessed as reduction in bacterial counts in mouse burn wound infection model at 10 mg/kg; assay type: functional, organism-based; set-up: dose 10 mg/kg; procedure, shortened: as §6

## CC(C)(O/N=C(\C(=O)N[C@@H]1C(=O)N2C(C(=O)[O-])=C(C[n+]3ccccc3)CS[C@H]12)c1csc(N)n1)C(=O)O [CEFTAZIDIME]
[1]
  MIC50: 8 µg/mL (≈ 14.6 µM)
  MIC90: 64 µg/mL (≈ 117 µM)
[2]
  MIC: 1 µg/mL (≈ 1.83 µM)
[3]
  MIC: 32 µg/mL (≈ 58.5 µM)
[4]
  Activity: Active
[5]
  MIC50: 4 µg/mL (≈ 7.32 µM)
  MIC90: 16 µg/mL (≈ 29.3 µM)
[6]
  MIC: 2 µg/mL (≈ 3.66 µM)
[7]
  MIC50: 64 µg/mL (≈ 117 µM)
  MIC90: 128 µg/mL (≈ 234 µM)
[8]
  MIC: 0.5 µg/mL (≈ 0.915 µM)
[9]
  MIC: 32 µg/mL (≈ 58.5 µM)
[10]
  MIC: > 128 µg/mL
[11]
  MIC: 128 µg/mL (≈ 234 µM)
[12]
  MIC: 64 µg/mL (≈ 117 µM)
[13]
  MIC: > 128 µg/mL
[14]
  Activity: Active
[15]
  MIC: 128 µg/mL (≈ 234 µM)
[16]
  MIC: 4 µg/mL (≈ 7.32 µM)
[17]
  MIC: > 128 µg/mL
[18]
  MIC: 0.25 µg/mL (≈ 0.457 µM)
[19]
  MIC: 4 µg/mL (≈ 7.32 µM)
[20]
  MIC: 2 µg/mL (≈ 3.66 µM)
[21]
  MIC: 64 µg/mL (≈ 117 µM)
[22]
  MIC: 1 µg/mL (≈ 1.83 µM)
[23]
  MIC: 2 µg/mL (≈ 3.66 µM)
[24]
  MIC: 2 µg/mL (≈ 3.66 µM)
[25]
  MIC: 2 µg/mL (≈ 3.66 µM)
[26]
  MIC: 32 µg/mL (≈ 58.5 µM)
[27]
  MIC: 32 µg/mL (≈ 58.5 µM)
[28]
  MIC: 0.5 µg/mL (≈ 0.915 µM)
[29]
  MIC: 0.25 µg/mL (≈ 0.457 µM)
[30]
  MIC: 128 µg/mL (≈ 234 µM)
[31]
  MIC50: 2 µg/mL (≈ 3.66 µM)
  MIC90: 16 µg/mL (≈ 29.3 µM)
[32]
  MIC: 32 µg/mL (≈ 58.5 µM)
[33]
  Activity: Active
[34]
  MIC: 1 µg/mL (≈ 1.83 µM)
[35]
  MIC: 4 µg/mL (≈ 7.32 µM)
[36]
  MIC: 2 µg/mL (≈ 3.66 µM)

## Cn1c(N)c(NC(=O)NCCN)c[n+]1CC1=C(C(=O)O)N2C(=O)[C@@H](NC(=O)/C(=N\OC(C)(C)C(=O)[O-])c3nsc(N)n3)[C@H]2SC1 [CEFTOLOZANE]
[37]
  Activity: Active
[1]
  MIC50: 1 µg/mL (≈ 1.5 µM)
  MIC90: 2 µg/mL (≈ 3 µM)
[2]
  MIC: 0.5 µg/mL (≈ 0.75 µM)
[38]
  MIC: 2 µg/mL (≈ 3 µM)
[3]
  MIC: 2 µg/mL (≈ 3 µM)
[5]
  MIC: 0.5 µg/mL (≈ 0.75 µM)
  MIC50: 0.5 µg/mL (≈ 0.75 µM)
  MIC90: 1 µg/mL (≈ 1.5 µM)
[6]
  MIC: 0.5 µg/mL (≈ 0.75 µM)
[7]
  MIC50: 2 µg/mL (≈ 3 µM)
  MIC90: 4 µg/mL (≈ 6 µM)
[8]
  MIC: 0.5 µg/mL (≈ 0.75 µM)
[39]
  Activity: Active
[9]
  MIC: 32 µg/mL (≈ 48 µM)
[40]
  Activity: Active
[10]
  MIC: 4 µg/mL (≈ 6 µM)
[11]
  MIC: 16 µg/mL (≈ 24 µM)
[12]
  MIC: 32 µg/mL (≈ 48 µM)
[13]
  MIC: 32 µg/mL (≈ 48 µM)
[14]
  Activity: Active
[15]
  MIC: 16 µg/mL (≈ 24 µM)
[16]
  MIC: 4 µg/mL (≈ 6 µM)
[17]
  MIC: > 128 µg/mL
[18]
  MIC: 0.25 µg/mL (≈ 0.375 µM)
[19]
  MIC: 16 µg/mL (≈ 24 µM)
[20]
  MIC: 0.5 µg/mL (≈ 0.75 µM)
[41]
  Activity: Active
[21]
  MIC: 32 µg/mL (≈ 48 µM)
[22]
  MIC: 0.5 µg/mL (≈ 0.75 µM)
[23]
  MIC: 0.5 µg/mL (≈ 0.75 µM)
[24]
  MIC: 0.5 µg/mL (≈ 0.75 µM)
[25]
  MIC: 0.5 µg/mL (≈ 0.75 µM)
[26]
  MIC: 32 µg/mL (≈ 48 µM)
[27]
  MIC: 1 µg/mL (≈ 1.5 µM)
[28]
  MIC: 0.25 µg/mL (≈ 0.375 µM)
[29]
  MIC: 0.25 µg/mL (≈ 0.375 µM)
[30]
  MIC: 32 µg/mL (≈ 48 µM)
[31]
  MIC50: 0.5 µg/mL (≈ 0.75 µM)
  MIC90: 1 µg/mL (≈ 1.5 µM)
[32]
  MIC: 1 µg/mL (≈ 1.5 µM)
[33]
  Activity: Active
[34]
  MIC: 0.25 µg/mL (≈ 0.375 µM)
[35]
  MIC: 16 µg/mL (≈ 24 µM)
[36]
  MIC: 0.5 µg/mL (≈ 0.75 µM)
